Assay results: ChEMBL document CHEMBL4011617, “Ugi Reaction-Derived α-Acyl Aminocarboxamides Bind to Phosphatidylinositol 3-Kinase-Related Kinases, Inhibit HSF1-Dependent Heat Shock Response, and Induce Apoptosis in Multiple Myeloma Cells” (J Med Chem, 2017)
The source made the active and inactive calls. The rule behind the calls is not given here.

Key:
[1] = molecular target: T1, Heat shock factor protein 1 (Homo sapiens) (UniProt Q00613); assay: Inhibition of NVP-AUY922-induced HSF-1 phosphorylation in human INA-6 cells at 10 uM preincubated for 4 hrs followed by NVP-AUY922 addition measured after 4 hrs by Western blot method; type: cell-based
T1 sequence (whole entry): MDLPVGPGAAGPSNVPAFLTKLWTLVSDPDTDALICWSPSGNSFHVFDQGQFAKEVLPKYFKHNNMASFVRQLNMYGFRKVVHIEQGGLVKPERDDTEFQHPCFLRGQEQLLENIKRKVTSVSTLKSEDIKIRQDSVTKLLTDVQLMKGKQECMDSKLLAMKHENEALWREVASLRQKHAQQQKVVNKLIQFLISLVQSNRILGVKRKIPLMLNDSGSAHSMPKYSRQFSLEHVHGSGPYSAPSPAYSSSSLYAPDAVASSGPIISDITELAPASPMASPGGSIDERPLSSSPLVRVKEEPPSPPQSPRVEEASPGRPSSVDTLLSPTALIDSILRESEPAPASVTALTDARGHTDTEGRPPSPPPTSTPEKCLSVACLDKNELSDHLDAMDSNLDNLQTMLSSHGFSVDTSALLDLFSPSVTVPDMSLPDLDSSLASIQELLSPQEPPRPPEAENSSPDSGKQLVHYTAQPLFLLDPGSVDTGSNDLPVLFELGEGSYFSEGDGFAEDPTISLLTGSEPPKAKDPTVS
In short: (§1)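 INA-6 cells given the dual DNA-PK/mTOR inhibitor NU7441 for 4 h, then co-treated with 10 nM NVP-AUY922 for 4 h more. Protein lysates analysed by Western blot for HSF1, phospho-HSF1, HSP72 and HSP27, with α-tubulin as loading control.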

[2] = tested on: INA-6; assay: Downregulation of NVP-AUY922-induced HSF-1 mRNA expression in human INA-6 cells at 10 uM preincubated for 4 hrs followed by NVP-AUY922 addition measured after 4 hrs by RT-PCR method; type: functional, cell-based
In short: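 INA-6 myeloma cells were treated with the dual DNA-PK/mTOR inhibitor for 4 h, then co-treated with 10 nM NVP-AUY922 for a further 4 h. Total RNA was isolated and HSF1 and HSP72 mRNA was measured by RT-PCR. Values were normalized to α-tubulin.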

[3] = tested on: INA-6; assay: Inhibition of heat shock response in human INA-6 cells assessed as reduction in HSF-1 mediated upregulation of the HSP72 mRNA expression at 10 uM preincubated for 4 hrs followed by HSP90 inhibitor and HSR inducer NVP-AUY922 addition measured after 4 hrs by RT-PCR method; type: functional, cell-based
In short: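 Cells pretreated 4 h with NU7441, then 10 nM NVP-AUY922 added for 4 h. Total mRNA isolated; HSF1 and HSP72 levels determined by RT-PCR and normalized to α-tubulin.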

[4] = tested on: INA-6; assay: Inhibition of heat shock response in human INA-6 cells assessed as reduction in HSF-1 mediated upregulation of the HSP72 protein expression at 10 uM preincubated for 4 hrs followed by HSP90 inhibitor and HSR inducer NVP-AUY922 addition measured after 4 hrs by Western blot method; type: functional, cell-based; in short: as §1
[5] = tested on: INA-6; assay: Downregulation of NVP-AUY922-induced HSF-1 protein expression in human INA-6 cells at 10 uM preincubated for 4 hrs followed by NVP-AUY922 addition measured after 4 hrs by Western blot method; type: functional, cell-based
In short: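 INA-6 cells received the dual DNA-PK/mTOR inhibitor for 4 h, then 10 nM NVP-AUY922 was added for another 4 h. Protein lysates were Western blotted for HSF1, phospho-HSF1, HSP72 and HSP27, with α-tubulin as the loading control.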

[6] = molecular target: T1, Heat shock factor protein 1 (Homo sapiens); assay: Inhibition of NVP-AUY922-induced HSF-1 phosphorylation at S326 residue in human INA-6 cells at 25 uM preincubated for 4 hrs followed by NVP-AUY922 addition measured after 4 hrs by Western blotting method; type: cell-based
In short: (§2)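 INA-6 myeloma cells pretreated with test compound for 4 h, then co-treated with the HSP90 inhibitor/HSR inducer NVP-AUY922 for a further 4 h. Cells harvested; HSP72, HSP27, HSF1 or phospho-HSF1 probed by Western blot with β-actin as loading control. DMSO-only cells were the negative control; NVP-AUY922-only cells were the positive control.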

[7] = tested on: INA-6; assay: Inhibition of heat shock response in human INA-6 cells assessed as reduction in HSF-1 mediated upregulation of the heat shock protein HSP72 at 25 uM preincubated for 4 hrs followed by HSP90 inhibitor and HSR inducer NVP-AUY922 addition measured after 4 hrs by ELISA; type: functional, cell-based
In short: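 HSP72 quantified by ELISA in the same protein lysates used for Western blots. INA-6 cells received compound for 4 h, then NVP-AUY922 co-treatment for 4 h more to stimulate HSF1. DMSO-only and NVP-AUY922-only cells served as negative and positive controls.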

[8] = tested on: INA-6; assay: Induction of apoptosis in human INA-6 cells at 6.3 to 8.6 uM after 72 hrs by annexin V-FITC/propidium iodide staining-based flow cytometry method; type: functional, cell-based
In short: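 INA-6 cells incubated three days with DMSO or increasing compound concentrations. Viability read by annexin V-FITC/propidium iodide staining and flow cytometry. Double-negative (viable) fractions used to fit dose-response curves from three independent experiments; mean ± SD reported.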

[9] = tested on: INA-6; assay: Downregulation of NVP-AUY922-induced HSF-1 protein expression in human INA-6 cells at 25 uM preincubated for 4 hrs followed by NVP-AUY922 addition measured after 4 hrs by Western blot method; type: functional, cell-based
In short: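 INA-6 cells were pre-treated with compound for 4 h, then co-treated with the HSP90 inhibitor NVP-AUY922 for an additional 4 h. Cells were harvested and blotted for HSP72, HSP27, HSF1 or phospho-HSF1, with β-actin as the loading control. DMSO-only cells served as the negative control and NVP-AUY922-only cells as the positive control.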

[10] = tested on: INA-6; assay: Inhibition of heat shock response in human INA-6 cells assessed as reduction in HSF-1 mediated upregulation of the heat shock protein HSP27 at 25 uM preincubated for 4 hrs followed by HSP90 inhibitor and HSR inducer NVP-AUY922 addition measured after 4 hrs by Western blot method; type: functional, cell-based; in short: as §2
[11] = tested on: INA-6; assay: Induction of apoptosis in human INA-6 cells preincubated for 4 hrs followed by NVP-AUY922 addition measured after 68 hrs by annexin V-FITC/propidium iodide staining-based flow cytometry method; type: functional, cell-based
In short: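 INA-6 cells received DMSO or test compound for 72 h. At 4 h, DMSO or 10 nM NVP-AUY922 was added for the remaining 68 h. Viable fraction measured by annexin V-FITC/PI flow cytometry and expressed relative to the matching DMSO controls; means ± SD of three independent experiments.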

[12] = tested on: INA-6; assay: Effect on NVP-AUY922-induced HSF-1 mRNA expression in human INA-6 cells at 25 uM preincubated for 4 hrs followed by NVP-AUY922 addition measured after 4 hrs by RT-PCR method; type: functional, cell-based
In short: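 INA-6 cells exposed to compound for 4 h, then co-treated with 10 nM NVP-AUY922 for another 4 h. Total RNA isolated; HSP27, HSP72 and HSF1 transcripts measured by real-time PCR and normalized to α-tubulin. Means and standard deviations from three independent experiments.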

[13] = tested on: INA-6; assay: Inhibition of heat shock response in human INA-6 cells assessed as reduction in HSF-1 mediated upregulation of the heat shock protein HSP72 at 25 uM preincubated for 4 hrs followed by HSP90 inhibitor and HSR inducer NVP-AUY922 addition measured after 4 hrs by Western blot method; type: functional, cell-based; in short: as §2
[14] = tested on: INA-6; assay: Inhibition of heat shock response in human INA-6 cells assessed as reduction in HSF-1 mediated upregulation of the heat shock protein HSP27 at 25 uM preincubated for 4 hrs followed by HSP90 inhibitor and HSR inducer NVP-AUY922 addition measured after 4 hrs

SMILES	inhibition [1]	Activity [2]	inhibition [3]	inhibition [4]	Activity [5]	inhibition [6]	inhibition [7]	Activity [8]	Activity [9]	inhibition [10]	Activity [11]	Activity [12]	inhibition [13]	inhibition [14]
O=c1cc(N2CCOCC2)oc2c(-c3cccc4c3sc3ccccc34)cccc12	Active	Active	Active	Active	Active									
NCCOCCOCCNCCOc1ccc(C(C(=O)NCc2ccccc2)N(C(=O)CCc2ccccc2)C2CC2)cc1 (centres undefined)						Active	Active	Active	Active	Active	Active	inactive	Active	Active
